Test results reported in ChEMBL document CHEMBL4270646, “Novel antimalarial chloroquine- and primaquine-quinoxaline 1,4-di-N-oxide hybrids: Design, synthesis, Plasmodium life cycle stage profile, and preliminary toxicity studies” (Eur J Med Chem, 2018).
Activity calls are given as the source filed them. No cut-off for these calls is given here.

Legend:
Plasmodium falciparum [1] = assay: Antiplasmodial activity against chloroquine-sensitive Plasmodium falciparum 3D7 infected in human red blood cells assessed as reduction in parasite growth after 48 hrs by Hoechst 33342 staining based flow cytometric analysis; format: functional, organism-based; settings: 3D7, 48 h
Outline: (§1)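 Ring-stage cultures (>80% rings) at 1% parasitaemia in A+ human erythrocytes, 2% haematocrit. Medium RPMI 1640 with 10% A+ serum, 37°C, 5% CO2/5% O2. Compounds in DMSO at 1.56–100 µg/mL final, DMSO ≤1%. After 48 h, cells stained with Hoechst 33342 and 1×10^4 counted by flow cytometry. IC50 from logistic dose-response regression; three independent experiments in triplicate.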

Plasmodium falciparum [2] = assay: Antiplasmodial activity against the multidrug-resistant Plasmodium falciparum […] infected in human red blood cells assessed as reduction in parasite growth after 48 hrs by Hoechst 33342 staining based flow cytometric analysis; format: functional, organism-based; outline: as §1
[3] = Cytotoxicity against human HepG2 cells assessed as reduction in cell viability after 48 hrs by MTT assay; format: cell-based
Outline: (§2)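 Cells seeded at 2 × 10^5 per well and allowed 24 h at 37°C, 5% CO2 to form a monolayer. Dilutions added in triplicate and incubated 48 h. MTT (2 mg/mL) then added for 4 h, followed by DMSO for 20 min at room temperature. Absorbance read at 550 nm; DMSO diluent and untreated cells served as negative controls. CC50 derived from the curve.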

[4] = Selectivity index, ratio of CC50 for human HepG2 cells to IC50 for multidrug-resistant Plasmodium falciparum […]; format: toxicity; settings: read-out: Ratio CC50/IC50
Outline: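 Selectivity index = HepG2 CC50 / FCR-3 IC50. CC50 from MTT assay after 48 h exposure, A550. IC50 from 48 h Hoechst 33342 flow-cytometry assay.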

Plasmodium yoelii [5] = assay: Antiplasmodial activity against Plasmodium yoelii 17XNL sporozoites infected in BALB/c mouse assessed as parasite reduction at 100 mg/kg, po measured at day 1 to day 4 by […]; format: functional, organism-based
Outline: (§3)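 BALB/c mice (6-8 weeks, 20-23 g), n=4 per hybrid group and n=5 per control. Dosed orally at 100 mg/kg (100 µL) on days -1, 0, +1 and +2. Vehicle was DMSO 100%; primaquine diphosphate given at 30 mg/kg daily. On day 0, 5 x 10^3 cryopreserved P. yoelii 17XNL sporozoites injected i.v. Parasitaemia read by Giemsa smear and SYBR Green flow cytometry. Groups compared by Kruskal-Wallis test.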

Plasmodium yoelii [6] = assay: Antiplasmodial activity against GFP-harboring Plasmodium yoelii sporozoites infected in human HepG2 cells expressing CD81 assessed as reduction in parasite growth treated every 24 hrs by DAPI staining-based fluorescence microscopic analysis; format: functional, organism-based; settings: HepG2, 24 h
Outline: (§4)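 Collagen-coated wells seeded with HepG2 (P. berghei), HepG2-CD81 (P. yoelii) or primary human hepatocytes (P. falciparum). Sporozoites added: 5×10^3 to 1×10^4 per well to the cell lines, 2.5×10^4 per well to hepatocytes. Compounds given at infection: top 10 µg/mL plus seven serial dilutions, renewed at 3 h and then every 24 h. Cultures grown 40 h (cell lines) or 8 days (hepatocytes) at 37°C. Methanol-fixed, HSP70 immunolabelled, DAPI counterstained. IC50 from logistic regression; triplicate.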

Plasmodium berghei [7] = assay: Antiplasmodial activity against GFP-harboring Plasmodium berghei sporozoites infected in human HepG2 cells assessed as reduction in parasite growth treated every 24 hrs by DAPI staining-based fluorescence microscopic analysis; format: functional, organism-based; settings: HepG2, 24 h; outline: as §4
[8] = Cytotoxicity against human HepG2 cells expressing CD81 assessed as reduction in cell viability after 48 hrs by MTT assay; format: cell-based; outline: as §2
[9] = Selectivity index, ratio of CC50 for human HepG2 cells expressing CD81 to IC50 for GFP-expressing Plasmodium yoelii sporozoites; format: toxicity; settings: read-out: Ratio CC50/IC50
Outline: (§5)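 Selectivity index = CC50 (matching cell) / IC50 (matching parasite). Cell–parasite pairs: HepG2-CD81 with P. yoelii, HepG2 with P. berghei, human hepatocytes with P. falciparum.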

[10] = Selectivity index, ratio of CC50 for human HepG2 cells to IC50 for GFP-expressing Plasmodium berghei sporozoites; format: toxicity; settings: read-out: Ratio CC50/IC50; outline: as §5
[11] = Selectivity index, ratio of CC50 for human primary hepatocytes to IC50 for GFP-expressing Plasmodium falciparum sporozoites; format: toxicity; settings: read-out: Ratio CC50/IC50; outline: as §5
Plasmodium yoelii [12] = assay: Antiplasmodial activity against Plasmodium yoelii 17XNL sporozoites infected in BALB/c mouse assessed as decrease in parasitaemia in blood at 100 mg/kg, po measured at day 4 by […] relative to control; format: functional; set-up: scale not given: the % may be the effect or the level left; outline: as §3
Plasmodium yoelii [13] = assay: Antiplasmodial activity against Plasmodium yoelii 17XNL sporozoites infected in BALB/c mouse assessed as pre-patent time period of parasitaemia at 100 mg/kg, po measured at day 4 by […]; format: functional; outline: as §3
Mus musculus [14] = assay: Acute toxicity in BALB/c mouse assessed as necrosis of liver at 500 mg/kg, po administered as single dose measured at day 14 by haematoxylin and eosin staining based microscopic analysis; format: organism-based; settings: in vivo
Outline: (§6)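 Female BALB/c mice, groups of three, single oral dose; vehicle DMSO 100% for controls. Mice euthanised with CO2 on day 14, or earlier if suffering. Gross necropsy performed. Spleen, liver and kidney fixed in formaldehyde 37%, stained with haematoxylin and eosin and examined by light microscopy.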

Mus musculus [15] = assay: Acute toxicity in BALB/c mouse assessed as necrosis of kidney at 500 mg/kg, po administered as single dose measured at day 14 by haematoxylin and eosin staining based microscopic analysis; format: organism-based; settings: in vivo; outline: as §6
Mus musculus [16] = assay: Acute toxicity in BALB/c mouse assessed as ulcerated congestion in stomach at 500 mg/kg, po administered as single dose measured at day 14 by […]; format: organism-based; settings: in vivo; outline: as §6
Plasmodium falciparum [17] = assay: Antiplasmodial activity against GFP-harboring Plasmodium falciparum sporozoites infected in human primary hepatocytes assessed as reduction in parasite growth treated every 24 hrs by DAPI staining-based fluorescence microscopic analysis; format: functional, organism-based; outline: as §4
[18] = Cytotoxicity against human primary hepatocytes assessed as reduction in cell viability after 48 hrs by MTT assay; format: cell-based, Hepatocyte; outline: as §2
Plasmodium berghei [19] = assay: Potency index, ratio of primaquine IC50 to compound IC50 for GFP-expressing Plasmodium berghei sporozoites infected in human HepG2 cells; format: functional
Plasmodium yoelii [20] = assay: Antiplasmodial activity against Plasmodium yoelii 17XNL sporozoites infected in BALB/c mouse assessed as parasite burden at 100 mg/kg, po measured at day 4 by […] (reference value: 0.06%); format: functional; outline: as §3
Plasmodium berghei [21] = assay: (§7) Antiplasmodial activity against GFP-expressing gametocytes of Plasmodium berghei sporozoites in Anopheles stephensi mosquitoes feeded on blood from infected Swiss mouse assessed as reduction in number of oocysts in mosquito midgut at 100 mg/kg, ip pretreated for 1.5 hrs followed by blood feeding of mosquito and measured at 8 days post mosquitoes infection by fluorescence microscopic method relative to control; format: functional; set-up: scale not given: the % may be the effect or the level left
Outline: (§8)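 Swiss mice (female, 6 weeks) infected i.p. with PbGFP-infected red cells (200 µL, 3000 parasites/µL). Gametocytes monitored 4 days by Giemsa smear and exflagellation. Hybrid given i.p. at 100 mg/kg in DMSO 1.5 h before A. stephensi fed 1 h on mice with 1% gametocytes. Controls were untreated and DMSO-treated mice. Thirty mosquitoes per group dissected after 8 days. Midgut oocysts counted by fluorescence microscopy against control mosquitoes taken as 100%.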

Plasmodium berghei [22] = assay: as §7, with “in” for “in number of oocysts in”, “infection” for “midgut”; format: functional; set-up: scale not given: the % may be the effect or the level left; outline: as §8
Plasmodium yoelii [23] = assay: Antiplasmodial activity against GFP-harboring Plasmodium yoelii sporozoites infected in human HepG2 cells expressing CD81 assessed as reduction in parasite growth at 10 ug/ml treated every 24 hrs by DAPI staining-based fluorescence microscopic analysis; format: functional, organism-based; outline: as §4
Plasmodium berghei [24] = assay: Antiplasmodial activity against GFP-harboring Plasmodium berghei sporozoites infected in human HepG2 cells assessed as reduction in parasite growth at 10 ug/ml treated every 24 hrs by DAPI staining-based fluorescence microscopic analysis; format: functional, organism-based; outline: as §4
Plasmodium falciparum [25] = assay: Antiplasmodial activity against GFP-harboring Plasmodium falciparum sporozoites infected in human primary hepatocytes assessed as reduction in parasite growth at 10 ug/ml treated every 24 hrs by DAPI staining-based fluorescence microscopic analysis; format: functional, organism-based; outline: as §4

SMILES	IC50 (Plasmodium falciparum [1]) [µM]	IC50 (Plasmodium falciparum [2]) [µM]	CC50 at 48 h [3] [µM]	selectivity ratio [4]	IC50 (Plasmodium yoelii [6]) [µM]	IC50 (Plasmodium berghei [7]) [µM]	CC50 at 48 h [8] [µM]	selectivity ratio [9]	selectivity ratio [10]	selectivity ratio [11]	IC50 (Plasmodium falciparum [17]) [µM]	CC50 at 48 h [18] [µM]	Activity (Plasmodium yoelii [20]) [%]	other results
Cc1ccc2c(c1)[n+]([O-])c(C(=O)NCCNc1ccnc3cc(Cl)ccc13)c(C)[n+]2[O-]	0.57	2.24	31.4	14										
COc1cc(NC(C)CCCN)c2ncccc2c1 (centres undefined) [PRIMAQUINE]	9.86	1.1	120	109	2.13	3.65	69.8	32.8	33	136				Activity (Plasmodium yoelii [5]): inactive; Activity (Plasmodium yoelii [12]): 100%; Time (Plasmodium yoelii [13]): 24 h; Activity (Mus musculus [14]): Non-Toxic; Activity (Mus musculus [15]): Non-Toxic; Activity (Mus musculus [16]): Toxic
COc1ccc2c(c1)[n+]([O-])c(C(=O)NCCNc1ccnc3cc(Cl)ccc13)c(C)[n+]2[O-]	2.11	2.07	92.7	44.8										
Cc1c(C(=O)NCCNc2ccnc3cc(Cl)ccc23)[n+]([O-])c2cc(Cl)ccc2[n+]1[O-]	0.52	0.4	21.8	54.6	14.6	10.1	69.9	4.78	2.15	9.56	6.39	61.1		
Cc1c(C(=O)NCCNc2ccnc3cc(Cl)ccc23)[n+]([O-])c2ccccc2[n+]1[O-]	0.78	1.9	58.2	30.6										
COc1cc(NC(C)CCCNC(=O)c2c(C)[n+]([O-])c3ccc(Cl)cc3[n+]2[O-])c2ncccc2c1 (centres undefined)	62.6	36.1	155	3.34	5.71	1.14	> 198	34.7	136	54.5	3.64	> 198	0.01	Ratio IC50 (Plasmodium berghei [19]): 3.2; Activity (Plasmodium berghei [21]): 77%; Activity (Plasmodium berghei [22]): 23%
Cc1cc2c(cc1C)[n+]([O-])c(C(=O)NCCNc1ccnc3cc(Cl)ccc13)c(C)[n+]2[O-]	0.68	0.9	64.5	71.7										inhibition (Plasmodium yoelii [23]): inactive; inhibition (Plasmodium berghei [24]): inactive; inhibition (Plasmodium falciparum [25]): inactive
COc1cc(NC(C)CCCNC(=O)c2c(C)[n+]([O-])c3cc(C)c(C)cc3[n+]2[O-])c2ncccc2c1 (centres undefined)	30.8	52.9	> 202	> 3.82		11.3	> 202		> 17.8	20.2	8.11	> 202	0.06	
COc1cc(NC(C)CCCNC(=O)c2c(C)[n+]([O-])c3ccc(OC)cc3[n+]2[O-])c2ncccc2c1 (centres undefined)	27	30.7	> 204	> 6.63		14.1	> 204		> 14.5			> 204	0.02	inhibition (Plasmodium yoelii [23]): inactive; inhibition (Plasmodium falciparum [25]): inactive
CCN(CC)CCCC(C)Nc1ccnc2cc(Cl)ccc12 (centres undefined) [CHLOROQUINE]			137											
COc1cc(NC(C)CCCNC(=O)c2c(C)[n+]([O-])c3ccc(C)cc3[n+]2[O-])c2ncccc2c1 (centres undefined)	44.9	50.6	110	2.17	14	6.34	> 207	14.7	17.3	28.6	7.21	> 207	0.03	
